The record followed here is ChEMBL document CHEMBL4393703, “Organoseleno cytostatic derivatives: Autophagic cell death with AMPK and JNK activation” (Eur J Med Chem, 2019).

The nature of data set [1]: Antiproliferative activity against human HTB-54 cells assessed as reduction in cell growth at 10 uM incubated for 48 hrs by MTT assay. It counts as functional. Set-up: scale not given: the % may be the effect or the level left. In outline:
(§1)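 Two-concentration MTT screen (10 and 100 µM; the 10 µM readings are the values here) run before full dose-response profiling. Cells seeded at 8,000–40,000 per well depending on cell size and left overnight, then exposed to compound for 48 h. MTT (2 mg/mL stock) added for 4 h, formazan dissolved in DMSO, absorbance read at 550 nm. Growth given as percent of untreated controls, averaged.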
In general terms: Tetrazolium assays rely on reduction of a dye to a coloured formazan, in cell work by metabolically active cells.

Data set [2] in a line: Cytotoxicity against human BEAS2B cells assessed as reduction in cell growth at 10 uM incubated for 48 hrs by MTT assay. The conditions noted are these: BEAS-2B cells, read-out: Activity. It counts as cell-based. In short, it runs like this: as §1
Data set [3] relates to HT-29. The data set can be described thus: Antiproliferative activity against human HT-29 cells assessed as reduction in cell growth at 10 uM incubated for 48 hrs by MTT assay. Type of data set: functional. Also on record: scale not given: the % may be the effect or the level left. In outline:
as §1

For data set [4], the system named is CCRF-CEM. Nature of the data set: Antiproliferative activity against human CCRF-CEM cells assessed as reduction in cell growth at 10 uM incubated for 48 hrs by MTT assay. Type of data set: functional. Set-up: scale not given: the % may be the effect or the level left. In short, it runs like this: as §1
A short description of data set [5]: Cytotoxicity against human 184B5 cells assessed as reduction in cell growth at 10 uM incubated for 48 hrs by MTT assay. It counts as cell-based. The settings on record: read-out: Activity. In short, it runs like this: as §1
The test system of data set [6] is K562. Nature of the data set: Antiproliferative activity against human K562 cells assessed as reduction in cell growth at 10 uM incubated for 48 hrs by MTT assay. It counts as functional. Also on record: scale not given: the % may be the effect or the level left. In outline: as §1
The subject of data set [7] is PC-3. The data set can be described thus: Antiproliferative activity against human PC3 cells assessed as reduction in cell growth at 10 uM incubated for 48 hrs by MTT assay. It counts as functional. Set-up: scale not given: the % may be the effect or the level left. In short, it runs like this: as §1
The test system of data set [8] is MCF7. The data set can be described thus: Antiproliferative activity against human MCF7 cells assessed as reduction in cell growth at 10 uM incubated for 48 hrs by MTT assay. Also on record: scale not given: the % may be the effect or the level left. Type of data set: functional. In short, it runs like this: as §1
Data set [9] has as its system MOLT-4. The data set can be described thus: Antiproliferative activity against human MOLT4 cells assessed as reduction in cell growth at 10 uM incubated for 48 hrs by MTT assay. It counts as functional. Also on record: scale not given: the % may be the effect or the level left. In short, it runs like this:
as §1

`N#C[Se]c1ccc(NC(=O)c2ccccc2-c2ccccc2C(=O)O)cc1`: the Activity in data set [1] was determined as 106.35%; in data set [3], 103.42%; in [4] it was 100.75%; in data set [6] it was 100.79%; in data set [7], 103.12%; in data set [8], 92.09%. In [9], the Activity stood at 113.27%. In addition, the inhibition at 48 h, 10 µM in [2] came out at 89.3%; in data set [5] it was 116%.

As for `O=C(O)COCC(=O)Nc1ccc([Se][Se]c2ccc(NC(=O)COCC(=O)O)cc2)cc1`, the Activity was determined as 59.62% in data set [1]; 71.63% in data set [3]; 67.11% in data set [4]; 120.32% in data set [6]; 36.49% in data set [7]; 58.4% in data set [8]. In addition, the Activity in data set [9] was 100.26%. For the same compound, the inhibition at 48 h, 10 µM in data set [2] was found to be 56.8%; in data set [5], 72.1%.

For the compound `O=C(O)c1ccccc1C(=O)Nc1ccc([Se][Se]c2ccc(NC(=O)c3ccccc3C(=O)O)cc2)cc1`, the Activity was determined as 100.9% in [1]; 98.98% in data set [3]; 84.92% in data set [4]; 95.27% in [6]; 98.48% in [7]; 107.45% in data set [8]. Moreover, the Activity in data set [9] was 96.04%. Also, the values for the inhibition at 48 h, 10 µM in data set [2] and in [5] were 63.7% and 93.4%, respectively.

Take `N#C[Se]c1ccc(NC(=O)COCC(=O)O)cc1`: the Activity in [1] is reported as 98.4%; in [3], 90.48%; in data set [4], 89.38%; in data set [6] it was 90.71%; in data set [7], 22.89%; in data set [8] it was 54.04%. Also, the Activity in [9] stood at 101.67%. Also, the inhibition at 48 h, 10 µM in data set [2] was 81.1%; in data set [5], 96.7%.

Take `N#C[Se]c1ccc(NC(=O)CCC(=O)O)cc1`: the Activity in data set [1] is listed as 59.11%; in [3], 81.87%; in data set [4] it was 48.62%; in data set [6], 94.9%; in data set [7] it was 56.3%; in [8], 66.51%. For the same compound, in data set [9], the Activity is recorded as 91.48%. The figures for the inhibition at 48 h, 10 µM in [2] and in data set [5] were 67.7% and 84.7%, respectively.

For `O=C(O)C1CCCCC1C(=O)Nc1ccc([Se][Se]c2ccc(NC(=O)C3CCCCC3C(=O)O)cc2)cc1` (stereo not given), the Activity in data set [1] is 95.11%; in data set [3], 99.45%; in data set [4], -33.59%; in data set [6] it was 111.58%; in data set [7], 116.42%; in data set [8], 74.45%. The Activity in [9] came to 101.94%. For the same compound, the inhibition at 48 h, 10 µM in data set [2] is 91%; in data set [5] it was 55%.

As for `O=C(O)/C=C\C(=O)Nc1ccc([Se][Se]c2ccc(NC(=O)/C=C\C(=O)O)cc2)cc1`, the Activity in data set [1] was found to be 79.95%; in data set [3], 98.04%; in data set [4], 119.77%; in data set [6], 97.45%; in data set [7], 80.03%; in data set [8], 94.07%. Moreover, in [9], the Activity is recorded as 105.28%. The values for the inhibition at 48 h, 10 µM in data set [2] and in [5] were 86.1% and 98.3%, respectively.

Consider `O=C1COCC(=O)N1c1ccc([Se][Se]c2ccc(N3C(=O)COCC3=O)cc2)cc1`, for which the Activity in [1] turned out to be 104.55%; in data set [3], 122.24%; in [4], 81.46%; in data set [6], 104.46%; in data set [7], 94.53%; in data set [8] it was 111.5%. Also, in data set [9], the Activity is 108.78%. Besides, the inhibition at 48 h, 10 µM in data set [2] was 84.2%; in data set [5] it was 112%.

`N#C[Se]c1ccc(NC(=O)C2CCCCC2C(=O)O)cc1` (stereo not given): the Activity in [1] worked out at 112.43%; in [3], 68.62%; in data set [4], 103.77%; in data set [6] it was 121.06%; in [7], 103.04%; in data set [8] it was 52.91%. For the same compound, in data set [9], the Activity was 94.82%. Further, the inhibition at 48 h, 10 µM in data set [2] is 96.1%; in data set [5] it was 114%.

As to `O=C(O)CCC(=O)Nc1ccc([Se][Se]c2ccc(NC(=O)CCC(=O)O)cc2)cc1`, the Activity in data set [1] is listed as 88.05%; in data set [3] it was 91.61%; in data set [4] it was 80.57%; in data set [6] it was 105.24%; in [7] it was 70.9%; in [8] it was 69.66%. In data set [9], the Activity was 83.23%. Also, the inhibition at 48 h, 10 µM in [2] worked out at 76.6%; in data set [5], 80.2%.
